Screening results (PubChem BioAssay)
Hits are enriched below; roughly 1.9% of the tested compounds scored in any of these assays.
NPY Y2 blocker: NPY-Y2 receptor antagonists, primary screen, cell-based. actives 0.99% (n = 140,000). inhibition, % at 2.7 µM. Neuropeptide Y receptor type 2 (Homo sapiens), P49146. NPY-Y2 expressing cells, antagonist mode; in the data active = inhibition above about 17%;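 note: 0% = vehicle with agonist challenge and 100% = reference antagonist with challenge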
NPY Y1 blocker: NPY-Y1 receptor antagonists, primary screen, cell-based. AID 1040, 2008. inhibition, % at 3.6 µM. HEK293-CNG Y1 cells, membrane potential fluorescence; NPY at EC95, then isoproterenol. actives 1% (n = 200,000). Neuropeptide Y receptor type 1 (Homo sapiens), P25929;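 active = inhibition above the campaign mean inhibition of all tested compounds plus 3 SD, cut at about 20% in these data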;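 note: 0% = DMSO wells given NPY plus isoproterenol and 100% = isoproterenol alone without NPY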
Target sequence (P25929 whole entry, looked up): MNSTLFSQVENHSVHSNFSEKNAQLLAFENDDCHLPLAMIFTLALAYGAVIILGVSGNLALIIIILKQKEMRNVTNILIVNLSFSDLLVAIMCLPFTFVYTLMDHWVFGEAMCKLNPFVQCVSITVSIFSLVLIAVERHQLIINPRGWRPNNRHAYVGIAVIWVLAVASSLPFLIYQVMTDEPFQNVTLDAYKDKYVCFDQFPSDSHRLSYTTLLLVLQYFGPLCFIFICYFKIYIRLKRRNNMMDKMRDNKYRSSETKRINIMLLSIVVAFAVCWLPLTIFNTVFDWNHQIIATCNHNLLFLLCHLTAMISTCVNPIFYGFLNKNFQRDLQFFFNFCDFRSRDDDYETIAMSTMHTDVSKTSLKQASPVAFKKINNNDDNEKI
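Assay system: HEK293 Y1/CNG channel cell line; Doses: single compound dose of 3.6 µM, 0.4% DMSO; Timing: dye 3 h, compound 60 min room temperature, stimulation 45 min; Technique: Membrane-potential fluorescent dye readout; Measure: % inhibition of NPY effect.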
NPY2 pot ag: NPY-Y2 potentiators or agonists, primary screen, cell-based; Neuropeptide Y receptor type 2 (Homo sapiens), P49146; cells expressing NPY-Y2, potentiator/agonist read-out; activation, % at 3.6 µM; actives 0.45% (n = 220,000); in the data active = activation above about 27%;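 note: cells stimulated with NPY near EC25 plus isoproterenol at EC100; 0% = vehicle plus submaximal agonist and 100% = vehicle plus saturating agonist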
NPY-Y1 PAM-ag: NPY-Y1 receptor potentiators or agonists, primary screen, cell-based; Neuropeptide Y receptor type 1 (Homo sapiens), P25929; NPY-Y1 expressing cells, potentiator/agonist activation; activation, % at 3.6 µM; actives 0.37% (n = 220,000); AID 1304, 2008; in the data active = activation above about 33%, passing the limit was not always enough;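 note: cells stimulated with NPY at EC10 then isoproterenol at EC100; 0% = low agonist plus stimulus and 100% = saturating agonist plus stimulus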
* = called active by the depositor; . = no result shown.

SMILES	NPY Y2 blocker	NPY Y1 blocker	NPY2 pot ag	NPY-Y1 PAM-ag
CC1(C)CC(C(CCN(Cc2ccccc2)C(=O)c2ccco2)c2ccc(F)cc2)CCO1 (stereo not given)	33*	29*	-4	-18
CCc1nc(N2CCN(Cc3ccc4c(c3)OCO4)CC2)c2oc3ccccc3c2n1	21*	26*	-45	-103
Cn1cnnc1SCc1ccccc1Br	-1	-3	80*	108*
N#Cc1cc2c(nc1Cl)CCCC2	2	5	7	4
COC(=O)[C@@]1(Cc2ccccc2)[C@H]2c3cc(C(=O)N4CCCC4)n(Cc4ccsc4Br)c3C[C@H]2CN1C(=O)c1ccccc1	23*	49*	1	16
O=C1CCC(c2ccccc2)=NN1	.	-3	-16	6
Cc1cccc(-c2ncc(S(=O)(=O)C(C)(C)C)c(N)n2)c1	.	.	1	-9
CC(C)NCC(O)COC1C2CC3CC(C2)CC1C3 (stereo not given)	.	-9	32*	48*
OCCC1CN(Cc2cccc3nonc23)CCN1C1CCCCC1 (stereo not given)	.	-3	-19	9
O=C(Nc1cc(C(F)(F)F)ccc1N1CCOCC1)C1Cc2ccccc2CN1C(=O)c1ccco1 (stereo not given)	19*	26*	8	2
O=C(Nc1ccc(F)cc1)c1nn(-c2ccccc2)c(=O)cc1Cl	.	-11	53*	63*
COc1ccc(-c2[nH]ncc2CN2CCC(OCc3cccnc3)CC2)c(F)c1	.	-2	-5	6
CCO[C@H]1OC(C(=O)NC2CC2)=C[C@@H](c2csc3ccccc23)[C@@H]1CCCO	.	-1	-6	-8
O=C(CCN1C(=O)C2CCCCC2C1=O)Nc1ccc(F)c(F)c1F (stereo not given)	.	6	-10	8
CCOc1ccc(-n2c(SCc3ccc([N+](=O)[O-])cc3)nnc2-c2ccccc2)cc1	149*	66*	-15	-79
O=[N+]([O-])c1cc(Cl)ccc1N1CCCC1	.	7	-3	4
CCOC(=O)c1c(NC(=O)CN(CC)CC)sc2c1CCN(C(=O)OCC)C2	30*	23*	-4	-26
Cc1ccc(CNC(=O)c2ccc(COc3ccccc3)cc2)cc1	5	4	-5	-28
Cc1nc(C(C)NC(=O)CCc2nnc(-c3ccsc3)o2)cs1 (stereo not given)	.	-2	7	1
CN(c1nc(-c2ccc(Br)cc2)cs1)C1CCS(=O)(=O)C1 (stereo not given)	.	-4	12	-4
O=S(=O)(NC1=NCCCCC1)c1ccc(Cl)cc1	.	-1	-16	-6
Cc1cccc2cc(-c3ccccc3)c(-c3ccccc3)c[n+]12	4	12	2	-2
CCNC(=S)N/N=C/c1cc(C)n(-c2ccc(Cl)cc2)c1C	.	6	-15	-17
NC(=S)N/N=C/c1ncc(C(F)(F)F)cc1Cl	.	.	2	15
CCCCCn1c(=N)n(CC(O)COc2ccccc2OC)c2ccccc21 (stereo not given)	35*	25*	-28	-76
SMILES	NPY Y2 blocker	NPY Y1 blocker	NPY2 pot ag	NPY-Y1 PAM-ag
COc1cccc(CNn2cnnc2)c1OCc1ccc(F)cc1	0	1	-2	13
COC(=O)Nc1nc(-c2ccccc2)c(C(=O)c2ccc(Cl)cc2)s1	6	6	-24	-13
COc1cc(/C=N/N2C(=O)c3ccccc3NC2(C)c2cccc([N+](=O)[O-])c2)cc(Br)c1O (stereo not given)	17*	3	1	-2
COc1ccc(C2Nc3ccccc3C(=O)N2c2ccc(C)cc2)cc1Cn1nnc2ccccc21 (stereo not given)	2	14	1	13
Cc1ccccc1NC(=O)CSc1nc(N)c2c3c(sc2n1)CSC(C)(C)C3	47*	32*	-23	-60
CCOC(=O)c1[nH]c2ccc(OCC)cc2c1CCCN1C(=O)c2ccccc2C1=O	0	0	8	-7
CC(=O)n1cc(N(C(=O)CCl)c2ccc([N+](=O)[O-])cc2)c2ccccc21	.	.	54*	69*
CC(CCc1ccccc1)NCC(O)COc1ccccc1 (stereo not given)	.	-10	100*	104*
CC1CCN(C2=C(NS(=O)(=O)c3ccccc3)C(=O)c3ccccc3C2=O)CC1	.	.	78*	95*
Cc1cc(NCCCn2ccnc2)n2nc(C)c(-c3ccccc3)c2n1	3	-4	13	-8
CCOC(=O)c1cnc2c(C)c(C)ccc2c1Nc1ccc(S(=O)(=O)Nc2ncccn2)cc1	2	-1	4	-33
Cc1ccc(-n2c(-c3ccccc3)c[n+]3c2CCC3)cc1	.	-4	-4	-3
Cc1cc(C(=O)OCC(=O)c2cccs2)c2ccccc2n1	.	-4	-16	-3
COc1ccc(S(=O)(=O)N2CCOCC2)cc1NC(=O)CN1CCC(Cc2ccccc2)CC1	32*	40*	-34	-23
Cc1cc(NC(=O)Cc2ccccc2)ccc1NC(=O)c1cccs1	.	0	-2	4
O=C(c1sc2cc([N+](=O)[O-])ccc2c1Cl)N1CCOCC1	1	-4	11	13
C/C(N)=C(/C#N)C(=O)CSc1ncnc2ccccc12	9	-11	98*	94*
CCCN(Cc1nnc(-c2ccccc2Cl)o1)C(=O)c1cc([N+](=O)[O-])cc([N+](=O)[O-])c1	.	1	2	29
Cc1cccc2c1NC(=O)C2(c1ccc(O)cc1)c1ccc(O)cc1	114*	116*	-14	-39
Cn1c(=O)c2c(nc(NCCCN3CCOCC3)n2Cc2ccc(Cl)cc2)n(C)c1=O	2	-1	16	0
CCOc1cccc2sc(NN)nc12	.	-9	32	38*
O=c1[nH]c2ccc(Cl)cc2c(O)c1-c1ccccc1	18*	3	1	13
CCOC(=O)c1c(C2CC2)csc1NC(=O)COC(=O)CCS(=O)(=O)c1ccc(C)cc1	4	-1	10	4
C=CC[n+]1ccc(/C=C2\C=Cc3cc(C)ccc3N2CC)c2ccccc21	.	8	31*	27
CCC(=O)N1CCN(c2ccc(Cl)cc2NC(=O)c2ccc(Br)o2)CC1	17*	9	-1	-31
SMILES	NPY Y2 blocker	NPY Y1 blocker	NPY2 pot ag	NPY-Y1 PAM-ag
O=C(Nc1ccc(-n2ccc(C(F)(F)F)n2)cc1)Nc1cccc(Cl)c1	.	.	40*	52*
CCOC(=O)C1CCCN(CC(O)COc2ccc(OC)cc2C(C)(C)C)C1 (stereo not given)	2	-5	49*	41*
CC1CCC(C(C)C)C(OCC(O)CNC(C)C)C1 (stereo not given)	.	.	98*	107*
CCc1ccc(C(C(=O)NC2CCCCC2)N(C(=O)CNC(=O)c2ccco2)c2cccnc2)cc1 (stereo not given)	4	0	5	7
N#Cc1c(NCCCO)nc(-c2ccccc2)c2c1CCCC2	0	-6	21	23
CCN(CC1COc2ccccc2O1)C(=S)Nc1ccccc1 (stereo not given)	6	-2	-4	46*
